Results from different studies.
Protocols differ between the studies behind these lines.
Target: Serine/threonine-protein kinase PAK 2 (PAK2, Homo sapiens, UniProt Q13177)

CO[C@@H](C)c1c(Nc2ccc([C@H](N(C)C(=O)C3CCS(=O)(=O)CC3)C(F)(F)F)cc2)cnc2cc(Cl)nn12  remaining binding (cell-free assay, competition with immobilised ligand; 1 µM): 76%
CS(=O)(=O)Nc1cccc(-c2csc(NC(=O)CSc3nc4nccnc4c(=O)n3CCc3ccccc3)n2)c1  inhibition (enzyme activity, inhibitor; 10 µM): 3%
Cn1cc(Cl)c2c(Oc3c(F)cc(Nc4cc(Cl)nc(N)n4)cc3F)ccnc21  remaining binding (cell-free assay, competition with immobilised ligand; 0.1 µM): 100%
Cn1c(=O)n(-c2ccc(C(C)(C)C#N)cc2)c2c3cc(-c4cnc5ccccc5c4)ccc3ncc21  remaining activity (enzyme activity, inhibitor; 10 µM): 87%
CC(C)(O)[C@H]1CC[C@H](Nc2ccc3ncc(-c4cccc(C(F)(F)F)c4)n3n2)CC1  remaining activity (enzyme activity, inhibitor; 1 µM): 93.4%
CNC(=O)c1cc(Oc2ccc(NC(=O)Nc3ccc(Cl)c(C(F)(F)F)c3)cc2)ccn1  remaining signal (cell-free assay; 0.5 µM): 101%
COc1ccc2c(c1)O[C@H](c1ccc(OC)c(OC)c1)C[C@@H]2NC(=O)C1(c2ccc3c(c2)OC(F)(F)O3)CC1  remaining binding (cell-free assay, competition with immobilised ligand; 1 µM): 100%
COc1cc2ncnc(Nc3ccc(Oc4ccccc4)cc3C)c2cc1OC  inhibition (enzyme activity, inhibitor; 1 µM): 2%
CNCc1ccc(-c2cc(-c3nc(-c4ccc(S(=O)(=O)C(C)C)cc4)cnc3N)on2)cc1  inhibition (enzyme activity, inhibitor; 2 µM): 6%
Cc1nc(N2CC[C@@H](O)C2)ncc1-c1cc(C(F)(F)F)cc2[nH]ncc12  remaining binding (cell-free assay, competition with immobilised ligand; 1 µM): 100%
CCCOc1ccc(OC)c(F)c1C(=O)c1ccc(C(=O)N[C@@H]2CNC[C@H]2NC(=O)c2ccc3[nH]ncc3c2)cc1  remaining activity (enzyme activity, inhibitor; 10 µM): 74%
CCCS(=O)(=O)Nc1ccc(F)c(C(=O)c2c[nH]c3ncc(-c4ccc(Cl)cc4)cc23)c1F  inhibition (enzyme activity, inhibitor; 1 µM): < 10%
Cc1ccc(C(=O)NCc2ccsc2)cc1C#Cc1cn(C(C)C)c2ncnc(N)c12  activity vs control (enzyme activity, inhibitor; 1 µM): 79%
FC(F)(F)Oc1cccc(-c2cnc3ccc(-c4ccncc4)nn23)c1  activity vs control (enzyme activity, inhibitor, radiometric; 5 µM): 88%
COc1cc(Cl)c(C(=O)N[C@@H](CN[C@H]2CC[C@@H](N)CC2)Cc2ccc(C#N)cc2)cc1-c1ccc(CN[C@H](C)c2ccc(C)cc2)o1  remaining activity (enzyme activity, inhibitor; 1 µM): 98%
O=C(Nc1cnn(-c2csc(C(=O)NC3COC3)c2)c1)Nc1ccccc1Cl  remaining activity (enzyme activity, inhibitor; 5 µM): 90.1%
COc1cc(Nc2cnc(C#N)c(O[C@H](C)CN(C)C)n2)ncc1-c1cnn(C)c1  remaining activity (enzyme activity, inhibitor, radiometric; 1 µM): 100%
Cc1cnc(NC2CCOCC2)nc1-n1cnc(C(=O)NC(CN)c2cc(F)cc(Cl)c2)c1 (centres unmarked)  remaining activity (enzyme activity, inhibitor, radiometric; 1 µM): 77%
COc1cc(/C=C/C(=O)CC(=O)/C=C/c2ccc(O)c(OC)c2)ccc1O  activity vs control (enzyme activity, inhibitor; 1 µM): 84%
CC(C)(O)c1cncc(-c2nc3ccc(F)cc3n2C2CC2)c1  remaining binding (cell-free assay, competition with immobilised ligand; 1 µM): 100%
COc1cc(Nc2c(C#N)cnc3cc(OCCCN4CCN(C)CC4)c(OC)cc23)c(Cl)cc1Cl  remaining signal (cell-free assay; 0.5 µM): 69.4%
Cc1ccc(Nc2nccc(N(C)c3ccc4c(C)n(C)nc4c3)n2)cc1S(N)(=O)=O  inhibition (enzyme activity, inhibitor; 10 µM): 24%
Cc1cc(NC(=O)c2cccc3cc(-c4cccc5[nH]nc(N)c45)ccc23)ccc1F  activity vs control (enzyme activity, inhibitor; 0.1 µM): 98%
CCN(CC)CCNC(=O)c1c(C)[nH]c(/C=C2\C(=O)Nc3ccc(F)cc32)c1C  inhibition (enzyme activity, inhibitor; 10 µM): 8%
C=CC(=O)Nc1cc(Nc2nccc(Nc3cc(Cl)c(F)cc3C(C)(C)O)n2)c(OC)cc1N1CC[C@@H](N(C)C)C1  inhibition (enzyme activity, inhibitor; 1 µM): 5%
N#CCCc1ccc2c(c1)-c1[nH]c3ccc([N+](=O)[O-])cc3c1CC(=O)N2  remaining signal (cell-free assay; 0.5 µM): 55.6%
O=C1CCc2cc(Nc3cc(OC4CCOCC4)c([N+](=O)[O-])cc3Cl)ccc2N1  remaining binding (cell-free assay, competition with immobilised ligand; 1 µM): 96%
COc1cc2ncnc(Nc3ccc(F)c(Cl)c3)c2cc1OCCCN1CCOCC1  remaining signal (cell-free assay; 0.5 µM): 100%
O=S(=O)(NC1CCC(c2cc(F)ccc2F)(S(=O)(=O)c2ccc(Cl)cc2)CC1)C(F)(F)F (centres unmarked)  remaining binding (cell-free assay, competition with immobilised ligand; 1 µM): 100%
CC(C)(C)c1nc(-c2cccc(NS(=O)(=O)c3c(F)cccc3F)c2F)c(-c2ccnc(N)n2)s1  remaining activity (enzyme activity, inhibitor, radiometric; 1 µM): 88%
CN([C@@H]1CCc2c(CC(=O)O)c3ccccc3n2C1)S(=O)(=O)c1ccc(F)cc1  remaining binding (cell-free assay, competition with immobilised ligand; 1 µM): 100%
FC(F)c1nc2ccccc2n1-c1nc(N2CCOCC2)nc(N2CCOCC2)n1  remaining activity (enzyme activity, inhibitor; 10 µM): 100%
